Results: ChEMBL document CHEMBL4229411, “Senolytic activity of piperlongumine analogues: Synthesis and biological evaluation” (Bioorg Med Chem, 2018)
Calls of active or inactive are those of the source. No cut-off for these calls is given here.

Experiments:
[1] = biological target: T1, Oxidation resistance protein 1 (Homo sapiens) (UniProt Q8N573); assay: Induction of OXR1 degradation in ionizing radiation induced human WI38 senescent cells at 5 uM after 24 hrs by Western blot analysis
T1 sequence (whole entry): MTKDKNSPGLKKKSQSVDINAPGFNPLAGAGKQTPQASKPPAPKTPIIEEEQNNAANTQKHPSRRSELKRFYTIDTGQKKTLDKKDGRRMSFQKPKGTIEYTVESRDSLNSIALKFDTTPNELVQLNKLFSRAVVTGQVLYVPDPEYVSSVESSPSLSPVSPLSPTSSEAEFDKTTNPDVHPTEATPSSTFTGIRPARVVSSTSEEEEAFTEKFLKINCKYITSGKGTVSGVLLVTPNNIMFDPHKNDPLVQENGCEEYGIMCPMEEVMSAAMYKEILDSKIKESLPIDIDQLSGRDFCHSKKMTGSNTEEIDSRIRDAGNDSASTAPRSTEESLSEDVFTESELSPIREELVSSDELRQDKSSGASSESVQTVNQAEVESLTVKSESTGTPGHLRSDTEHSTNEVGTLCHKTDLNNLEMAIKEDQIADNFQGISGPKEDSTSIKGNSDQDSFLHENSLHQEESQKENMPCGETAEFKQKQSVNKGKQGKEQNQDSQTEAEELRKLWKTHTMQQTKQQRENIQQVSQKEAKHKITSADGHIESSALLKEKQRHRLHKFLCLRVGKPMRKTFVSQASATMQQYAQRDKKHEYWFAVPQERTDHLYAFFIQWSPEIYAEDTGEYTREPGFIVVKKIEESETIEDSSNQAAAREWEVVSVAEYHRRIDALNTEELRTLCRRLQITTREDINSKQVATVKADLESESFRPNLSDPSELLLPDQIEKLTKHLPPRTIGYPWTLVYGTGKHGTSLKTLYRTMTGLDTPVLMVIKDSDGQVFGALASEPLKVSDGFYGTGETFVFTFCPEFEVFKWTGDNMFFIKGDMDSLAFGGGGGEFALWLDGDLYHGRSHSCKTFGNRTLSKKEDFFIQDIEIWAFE
Method in brief: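 Cells were lysed in RIPA buffer with EDTA/EGTA and proteins were transferred to PVDF. Membranes were blocked in 5% nonfat milk/TBST and probed overnight at 4 °C for OXR1 and β-actin. Bands were quantified; mean ± SEM, n = 3.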

[2] = Selectivity index, ratio of EC50 for non-senescent human WI38 cells to EC50 for ionizing radiation induced human WI38 senescent cells; assay type: functional, WI-38
Method in brief: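 Human WI-38 fibroblasts were grown in DMEM with 10% FBS and penicillin/streptomycin at 37 °C in 5% CO2. Low-passage cells (<25 passages) served as non-senescent controls. Viability was read by flow cytometry.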

[3] = tested on: WI-38; assay: Senolytic activity against ionizing radiation induced human WI38 senescent cells assessed as reduction in cell viability by propidium iodide staining based flow cytometry; assay type: functional
Method in brief: (§1)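 WI-38 fibroblasts were grown in DMEM/10% FBS with penicillin/streptomycin at 37 °C, 5% CO2. Low-passage cells (<25 passages) served as non-senescent controls.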

[4] = tested on: WI-38; assay: Induction of ROS production in ionizing radiation induced human WI38 senescent cells up to 64 uM after […] by DHR123 dye based flow cytometry; assay type: functional, cell-based
[5] = Toxicity in po dosed mouse; assay type: organism-based; conditions: in vivo
[6] = tested on: WI-38; assay: Senolytic activity against non-senescent human WI38 cells assessed as reduction in cell viability by propidium iodide staining based flow cytometry; method in brief: as §1
[7] = tested on: WI-38; assay: Induction of apoptosis in ionizing radiation induced human WI38 senescent cells assessed as early apoptotic cells at 10 uM after 48 hrs by Annexin V-FITC/propidium iodide staining based flow cytometry (reference value: […]); assay type: functional
[8] = tested on: WI-38; assay: Induction of apoptosis in ionizing radiation induced human WI38 senescent cells assessed as late apoptotic cells at 10 uM after 48 hrs by Annexin V-FITC/propidium iodide staining based flow cytometry (reference value: […]); assay type: functional
[9] = tested on: WI-38; assay: Induction of apoptosis in ionizing radiation induced human WI38 senescent cells assessed as necrotic cells at 10 uM after 48 hrs by Annexin V-FITC/propidium iodide staining based flow cytometry (reference value: […]); assay type: functional
[10] = tested on: WI-38; assay: Induction of apoptosis in ionizing radiation induced human WI38 senescent cells assessed as live cells at 10 uM after 48 hrs by Annexin V-FITC/propidium iodide staining based flow cytometry (reference value: 87%); assay type: functional

For `C=C1CCN(C(=O)/C=C/c2cc(OC)c(OC)c(OC)c2)C1=O`, the Activity [1] was “Active”.
With `COc1cc(/C=C/C(=O)N2CCC=CC2=O)cc(OC)c1OC` [PIPLARTINE] the Activity [1] was “Active”, the “Ratio EC50” value [2] was 2.5 and the EC50 [3] was 8 µM. The Activity [4] was “Active”, the MTD [5] was > 1000 mg/kg and the EC50 [6] was 20.3 µM.
For `C=C1CCCCN(C(=O)/C=C/c2cc(OC)c(OC)c(OC)c2)C1=O`, the Activity [1] was “Active”.
In the case of `C=C1CCCN(C(=O)/C=C/c2cc(OC)c(OC)c(OC)c2)C1=O`, the Activity [1] is reported as “Active”.
With `CC(C)[C@H](NC(=O)c1ccc2ccccc2n1)C(=O)N[C@@H](CC(=O)O)C(=O)COc1c(F)cccc1F` the Activity [7] was 7.7%, the Activity [8] was 8% and the Activity [9] was 3.4%. The Activity [10] was 80.9%.
